From ChEMBL document CHEMBL1145787, “Synthesis and structure-activity relationship of N-substituted 4-arylsulfonylpiperidine-4-hydroxamic acids as novel, orally active matrix metalloproteinase inhibitors for the treatment of osteoarthritis” (J Med Chem, 2003)

What was measured:
[1] = Maximum plasma concentration of compound was determined in dog at 25 mg/kg orally; assay type: ADME, organism-based, Canis lupus familiaris; parameters: dose 25 mg/kg, route oral; conditions: po
Outline: (§1)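 Single oral dose of 25 mg/kg in Sprague–Dawley rats, New Zealand rabbits, Beagle dogs and Cynomolgus monkeys. Mean plasma pharmacokinetics; Cmax is the maximum plasma concentration and Tmax is the time of peak concentration.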

[2] = Maximum plasma concentration of compound was determined in monkey at 25 mg/kg orally; assay type: ADME, organism-based; parameters: dose 25 mg/kg, route oral; conditions: simiiformes, po; outline: as §1
[3] = Maximum plasma concentration of compound was determined in rabbit at 25 mg/kg orally; assay type: ADME, organism-based, Oryctolagus cuniculus; parameters: dose 25 mg/kg, route oral; conditions: po; outline: as §1
[4] = Maximum plasma concentration of compound was determined in rat at 25 mg/kg orally; assay type: ADME, organism-based; parameters: dose 25 mg/kg, route oral; conditions: po; outline: as §1
[5] = Total clearance of compound was determined in rabbit at 5 mg/kg intravenously admn.; assay type: ADME, organism-based, Oryctolagus cuniculus; parameters: dose 5 mg/kg, route intravenous; conditions: in vivo, iv, read-out: CLT
Outline: (§2)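 Single iv dose of 5 mg/kg in Sprague–Dawley rats, New Zealand rabbits, Beagle dogs and Cynomolgus monkeys. Mean plasma pharmacokinetics: C0 is the concentration at T=0, Vdss the volume of distribution at steady state, and CLT the total clearance.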

[6] = Total clearance of compound was determined in rat at 5 mg/kg intravenously admn.; assay type: ADME, organism-based; parameters: dose 5 mg/kg, route intravenous; conditions: in vivo, iv, read-out: CLT; outline: as §2
[7] = Total clearance of compound was determined in monkey at 5 mg/kg intravenously admn.; assay type: ADME, organism-based; parameters: dose 5 mg/kg, route intravenous; conditions: simiiformes, in vivo, iv, read-out: CLT; outline: as §2
[8] = Peak concentration of compound at Time = 0 was determined in monkey at 5 mg/kg intravenously admn.; assay type: ADME, organism-based; parameters: dose 5 mg/kg, route intravenous; conditions: simiiformes, in vivo, iv; outline: as §2
[9] = Peak concentration of compound at Time = 0 was determined in rabbit at 5 mg/kg intravenously admn.; assay type: ADME, organism-based, Oryctolagus cuniculus; parameters: dose 5 mg/kg, route intravenous; conditions: in vivo, iv; outline: as §2
[10] = Peak concentration of compound at Time = 0 was determined in rat at 5 mg/kg intravenously admn.; assay type: ADME, organism-based; parameters: dose 5 mg/kg, route intravenous; conditions: in vivo, iv; outline: as §2
[11] = Area under concentration-time curve of compound was determined in dog at 25 mg/kg orally; assay type: ADME, organism-based, Canis lupus familiaris; parameters: dose 25 mg/kg, route oral; conditions: in vivo, po
Outline: (§3)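 Single-dose PK in Sprague–Dawley rats, New Zealand rabbits, Beagle dogs and cynomolgus monkeys. Dosing was 25 mg/kg oral or 5 mg/kg iv. Plasma concentration–time profiles gave the apparent elimination half-life (T1/2) and the area under the concentration–time curve (AUC). Parameters are reported as means.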

[12] = Area under concentration-time curve of compound was determined in monkey at 25 mg/kg orally; assay type: ADME, organism-based; parameters: dose 25 mg/kg, route oral; conditions: simiiformes, in vivo, po; outline: as §3
[13] = Area under concentration-time curve of compound was determined in rabbit at 25 mg/kg orally; assay type: ADME, organism-based, Oryctolagus cuniculus; parameters: dose 25 mg/kg, route oral; conditions: in vivo, po; outline: as §3
[14] = Area under concentration-time curve of compound was determined in rat at 25 mg/kg orally; assay type: ADME, organism-based; parameters: dose 25 mg/kg, route oral; conditions: in vivo, po; outline: as §3
[15] = Area under concentration-time curve of compound was determined in dog at 5 mg/kg intravenously admn.; assay type: ADME, organism-based, Canis lupus familiaris; parameters: dose 5 mg/kg, route intravenous; conditions: in vivo, iv, read-out: AUC 0; outline: as §3
[16] = Area under concentration-time curve of compound was determined in monkey at 5 mg/kg intravenously admn.; assay type: ADME, organism-based; parameters: dose 5 mg/kg, route intravenous; conditions: simiiformes, in vivo, iv, read-out: AUC 0; outline: as §3
[17] = Area under concentration-time curve of compound was determined in rabbit at 5 mg/kg intravenously admn.; assay type: ADME, organism-based, Oryctolagus cuniculus; parameters: dose 5 mg/kg, route intravenous; conditions: in vivo, iv, read-out: AUC 0; outline: as §3
[18] = Area under concentration-time curve of compound was determined in rat at 5 mg/kg intravenously admn.; assay type: ADME, organism-based; parameters: dose 5 mg/kg, route intravenous; conditions: in vivo, iv, read-out: AUC 0; outline: as §3
[19] = Peak concentration of compound at Time = 0 was determined in dog at 5 mg/kg intravenously admn.; assay type: ADME, organism-based, Canis lupus familiaris; parameters: dose 5 mg/kg, route intravenous; conditions: in vivo, iv; outline: as §2
[20] = Volume of distribution at steady state of compound was determined in dog at 5 mg/kg intravenously admn.; assay type: ADME, organism-based, Canis lupus familiaris; parameters: dose 5 mg/kg, route intravenous; conditions: in vivo, iv, read-out: Vdss; outline: as §2
[21] = Volume of distribution at steady state of compound was determined in monkey at 5 mg/kg intravenously admn.; assay type: ADME, organism-based; parameters: dose 5 mg/kg, route intravenous; conditions: simiiformes, in vivo, iv, read-out: Vdss; outline: as §2
[22] = Volume of distribution at steady state of compound was determined in rabbit at 5 mg/kg intravenously admn.; assay type: ADME, organism-based, Oryctolagus cuniculus; parameters: dose 5 mg/kg, route intravenous; conditions: in vivo, iv, read-out: Vdss; outline: as §2
[23] = Volume of distribution at steady state of compound was determined in rat at 5 mg/kg intravenously admn.; assay type: ADME, organism-based; parameters: dose 5 mg/kg, route intravenous; conditions: in vivo, iv, read-out: Vdss; outline: as §2
[24] = Oral bioavailability of compound was determined in dog at 25 mg/kg orally; assay type: ADME, organism-based, Canis lupus familiaris; conditions: in vivo, read-out: Bioavailabiility
[25] = test system: Oryctolagus cuniculus; assay: Effect of compound on cartilage in surgically induced osteoarthritis (OA) model in rabbit at 15 mg/kg, value are relative to activity of RS-130830 (7.9+/-1.5) at 25 mg/kg; assay type: ADME, organism-based, Cartilage tissue; conditions: in vivo
Outline: (§4)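 Rabbits had anterior cruciate ligament transection plus meniscectomy in one knee, with sham surgery on the contralateral knee. From day 10 after surgery, groups of 12 were dosed once daily by oral gavage with vehicle, test compound or the RS-130830 reference for 4 weeks. Knee joints were then collected and scored for gross pathological changes by blinded investigators.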

[26] = test system: Oryctolagus cuniculus; assay: Effect of compound on cartilage in surgically induced osteoarthritis (OA) model in rabbit at 25 mg/kg, value are relative to activity of RS-130830 (7.9+/-1.5) at 25 mg/kg; assay type: ADME, organism-based, Cartilage tissue; conditions: in vivo; outline: as §4

Cmax [1]: 96.3 µg/mL
Cmax [2]: 50.3 µg/mL
Cmax [3]: 22.7 µg/mL
Cmax [4]: 75.2 µg/mL
clearance [5]: 0.1 mL/min/kg
clearance [6]: 0.3 mL/min/kg
clearance [7]: 0.1 mL/min/kg
C0 [8]: 162 µg/mL
C0 [9]: 126 µg/mL
C0 [10]: 329 µg/mL
AUC [11]: 1810 µg·h/mL
AUC [12]: 1410 µg·h/mL
AUC [13]: 363 µg·h/mL
AUC [14]: 899 µg·h/mL
AUC [15]: 786 µg·h/mL
AUC [16]: 1510 µg·h/mL
AUC [17]: 640 µg·h/mL
AUC [18]: 327 µg·h/mL
C0 [19]: 82 µg/mL
Vd [20]: 0.1 L/kg
Vd [21]: 0.2 L/kg
Vd [22]: 0.1 L/kg
Vd [23]: 0.1 L/kg
bioavailability [24]: 47%
Average gross pathology scores+/- SE [25]: 9.7
Average gross pathology scores+/- SE [26]: 6.8
Compound: O=C(NO)C1(S(=O)(=O)c2ccc(Oc3ccc(Cl)cc3)cc2)CCN(Cc2ccccc2)CC1
